Results from ChEMBL document CHEMBL5380838, “Novel Aryl Sulfonamide Derivatives as NLRP3 Inflammasome Inhibitors for the Potential Treatment of Cancer” (J Med Chem, 2023).
The source made the active and inactive calls. The calls are words filed in the database; no cut-off is given here.

Key:
[1] = Half life in C57BL/6 mouse at 25 mg/kg, ip measured for 0.083 to 24 hrs by LC-MS/MS analysis; type: ADME, organism-based; conditions: in vivo, time 0.083-24 hrs
How it was run: (§1)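 Female C57BL/6 mice, 8 weeks old, 25–30 g, given a single IP dose of 25 mg/kg. Sampling at 5 and 20 min and 1, 2, 3, 6, 8 and 24 h, 3 mice per timepoint; Li-heparin plasma from the cava vein. ACN/MeOH precipitation with diclofenac internal standard, then LC-MS/MS in ESI(−) MRM mode, range 1–2000 ng/mL. Noncompartmental analysis, linear trapezoidal AUC.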

BMDM = experiment: Effect on ASC level in LPS-treated mouse BMDM cells at 1 uM incubated for 30 mins followed by ATP stimulation for 1 hr by Hoechst staining based microscopy; type: functional, cell-based; conditions: time 90.0 min
How it was run: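 BMDMs primed with LPS 1 µg/mL for 2 h, given DMSO or compound 1 µM for 30 min, then 5 mM ATP for 1 h. Cells fixed in 4% PFA, permeabilized with 0.1% Triton X-100, stained with anti-ASC overnight at 4 °C plus fluorescent secondary, nuclei Hoechst 1 µM; confocal imaging with 63× oil objective.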

Mus musculus [2] = experiment: Antiinflammatory activity in LPS-induced C57BL/6 mouse assessed as reduction in IL-1beta production in plasma at 25 mg/kg, ip pretreated for 30 mins followed by LPS induction measured after 4 hrs by ELISA method; type: functional, organism-based; conditions: time 4.5 hrs
How it was run: (§2)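 C57BL/6 mice given inhibitor 25 mg/kg IP (vehicle DMSO) 30 min before IP LPS 1 mg/kg; after 4 h, peritoneal exudate and blood collected, plasma from centrifugation 1000g 15 min 4 °C; IL-1β measured by ELISA; mean ± SEM of three independent experiments.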

THP-1 [3] = experiment: Suppression of IL-1beta processing in LPS-treated human THP-1 cells at 1 to 1000 nM incubated for 30 mins followed by ATP stimulation for 1 hr by ELISA method; type: functional, cell-based; conditions: dose 1-1000 nM, time 90.0 min
B16-F10 [4] = experiment: Effect on cleaved caspase-1 expression in cytosolic luciferase-transfected mouse B16-F10 cells xenografted in C57BL/6 mouse at 25 mg/kg, ip administered thrice weekly measured after 14 days by Western blot analysis; type: functional, organism-based; conditions: time 14.0 day
How it was run: (§3)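 Tumors from luciferase-expressing B16-F10 grafts in C57BL/6 mice, dosed IP at 25 mg/kg thrice weekly (DMSO controls), were excised at endpoint and homogenized in sucrose/HEPES/IGEPAL lysis buffer. Lysates were western blotted and bands expressed as fold ratio over β-actin (n = 5).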

B16-F10 [5] = experiment: Antiproliferative activity against cytosolic luciferase-transfected mouse B16-F10 cells xenografted in C57BL/6 mouse assessed as effect on cell growth at 25 mg/kg, ip administered thrice weekly measured after 5 days; type: functional, organism-based; conditions: time 5.0 day
[6] = Metabolic stability in human liver microsomes assessed as half life measured per mg protein at 1 uM measured upto 60 mins by LC-MS/MS analysis; type: ADME, Microsome
How it was run: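 Pooled human or CD-1 male mouse liver microsomes at 0.5 mg/mL with test compound 1 µM in 50 mM phosphate pH 7.4 and 3 mM MgCl2, preincubated 10 min at 37 °C. Percent parent remaining vs 0 min measured by LC-MS/MS. Cli = k/microsomal conc. × 1000; mean ± SD, n = 2.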

[7] = Cmax in C57BL/6 mouse at 25 mg/kg, ip measured for 0.083 to 24 hrs by LC-MS/MS analysis; type: ADME, organism-based; design: time upper 24 hrs, dose 25 mg/kg, time lower 0.083 hrs, route ip; conditions: in vivo; how it was run: as §1
Mus musculus [8] = experiment: Antiinflammatory activity in LPS-induced C57BL/6 mouse assessed as reduction in IL-1beta production in peritoneal exudate at 25 mg/kg, ip pretreated for 30 mins followed by LPS induction measured after 4 hrs by ELISA method; type: functional, organism-based; conditions: time 4.5 hrs; how it was run: as §2
THP-1 [9] = experiment: Suppression of caspase-1 expression in LPS-treated human THP-1 cells at 1 to 1000 nM incubated for 30 mins followed by ATP stimulation for 1 hr by […]; type: functional, cell-based; conditions: dose 1-1000 nM, time 90.0 min
How it was run: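 PMA-differentiated THP-1 cells (1 × 10^6/well) primed with LPS 1 µg/mL for 3 h, then DMSO or compound in serum-free medium for 30 min, then 5 mM ATP for 1 h. RIPA lysates (20 µg) and concentrated supernatants run on SDS-PAGE and western blotted for NLRP3, ASC, caspase-1 and IL-1β, normalized to GAPDH; three independent experiments.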

B16-F10 [10] = experiment: Effect on total caspase-1 expression in cytosolic luciferase-transfected mouse B16-F10 cells xenografted in C57BL/6 mouse at 25 mg/kg, ip administered thrice weekly measured after 14 days by Western blot analysis; type: functional, organism-based; conditions: time 14.0 day; how it was run: as §3

Structure (SMILES): CC(C)[C@H](NS(=O)(=O)c1ccc([N+](=O)[O-])cc1)C(=O)Nc1c2c(cc3c1CCC3)CCC2
- half-life [1]: 9.5 h
- Activity (BMDM): inactive
- Activity (Mus musculus [2]): Active
- Activity (THP-1 [3]): Active
- Activity (B16-F10 [4]): inactive
- Activity (B16-F10 [5]): inactive
- half-life at 1 µM [6]: 0.508 h
- Cmax [7]: 1670 ng/mL
- Activity (Mus musculus [8]): Active
- Activity (THP-1 [9]): inactive
- Activity (B16-F10 [10]): inactive
